The target in this experiment is T1, ADRP (adipose differentiation-related protein) (Mus musculus, UniProt P43883).
T1 sequence (P43883 2-425): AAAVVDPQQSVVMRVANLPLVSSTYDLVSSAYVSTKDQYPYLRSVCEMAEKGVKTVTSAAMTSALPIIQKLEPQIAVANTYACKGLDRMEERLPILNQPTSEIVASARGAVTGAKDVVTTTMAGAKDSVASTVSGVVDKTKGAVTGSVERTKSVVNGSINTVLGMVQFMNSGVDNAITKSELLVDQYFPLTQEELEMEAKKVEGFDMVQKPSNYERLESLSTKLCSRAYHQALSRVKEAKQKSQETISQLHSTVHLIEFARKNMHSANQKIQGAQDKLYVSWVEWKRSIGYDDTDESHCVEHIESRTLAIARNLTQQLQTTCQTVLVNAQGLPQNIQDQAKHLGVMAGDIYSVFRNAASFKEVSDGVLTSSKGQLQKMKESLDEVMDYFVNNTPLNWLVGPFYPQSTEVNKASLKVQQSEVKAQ
The experiment is described as follows: fluorescence saturation binding titration, single-site fit. An outline of the steps: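 Stepwise titration of the NBD-labelled lipid (NBD-sphingomyelin or NBD-phosphatidylcholine, 100 µM stock) into ADRP (180 nM) in 10 mM phosphate buffer, pH 7.4. After each addition, samples were mixed 3–4 min at 25°C and the NBD probe was excited; emission 490–600 nm was integrated and corrected for blank and background. Kd and Bmax come from a single-site fit of three independent measurements (mean ± SE).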

`CCCCCCCCCCCCCCCC(=O)OC[C@H](COP(=O)([O-])OCC[N+](C)(C)C)OC(=O)CCCCCNc1ccc([N+](=O)[O-])c2nonc12` [NBD-phosphatidylcholine, 2-(6-(7-nitrobenz-2-oxa-1,3-diazol-4-yl)amino)hexanoyl-1-hexadecanoyl-sn-glycero-3-phosphocholine] had an equilibrium dissociation constant (Kd) of 0.015 ± 0.003 µM.

Compound `CCCCCCCCCCCCC/C=C/[C@@H](O)[C@H](COP(=O)([O-])OCC[N+](C)(C)C)NC(=O)CCCCCNc1ccc([N+](=O)[O-])c2nonc12` [NBD-sphingomyelin, 6-((N-(7-nitrobenz-2-oxa-1,3-diazol-4-yl)amino)-hexanoyl)sphingosyl-phosphocholine] came in with a Kd of 0.257 ± 0.064 µM.

For orientation: Kd means a measure of binding affinity in units of concentration.

These data come from paper PMC3065392 (Lipids, 2010).
